Test results reported in ChEMBL document CHEMBL4043178, “Synthesis and evaluation of analogs of 5'-(((Z)-4-amino-2-butenyl)methylamino)-5'-deoxyadenosine (MDL 73811, or AbeAdo) - An inhibitor of S-adenosylmethionine decarboxylase with antitrypanosomal activity” (Bioorg Med Chem, 2017).

Columns and labels:
Liver [1] = test: (§1) Half life in human pooled liver microsomes at 1 uM in presence of NADPH by LC/MS/MS method; format: ADME, microsome; conditions: microsomes, 1 µM
[2] = Inhibition of Trypanosoma brucei AdoMetDC pre-incubated for 30 mins before AdoMet substrate addition by RapidFire-mass spectrometry
Liver [3] = test: (§2) Half life in mouse pooled liver microsomes at 1 uM in presence of NADPH by LC/MS/MS method; format: ADME, microsome; conditions: microsomes, 1 µM
Trypanosoma brucei [4] = test: Inhibition of Trypanosoma brucei AdoMetDC at 50 uM without pre-incubation for 30 mins before AdoMet substrate addition by RapidFire-mass spectrometry
How it was run: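 Inhibition without pre-incubation: substrate solution (80 µM AdoMet) added to compound before the enzyme solution (50 nM purified T. brucei AdoMetDC/prozyme); buffer Hepes pH 7.7 with 5 mM putrescine. Reaction ran 20 min, stopped with 1 M HCl, then analysed by RapidFire-MS.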

Trypanosoma brucei [5] = test: Antitrypanosomal activity against Trypanosoma brucei Lister 427 bloodstream forms assessed as inhibition of parasite growth incubated for 48 hrs by ATP-bioluminescence cell viability assay; format: functional; conditions: Lister 427, 48 h
[6] = Inhibition of Trypanosoma brucei AdoMetDC without pre-incubation for 30 mins before AdoMet substrate addition by RapidFire-mass spectrometry
Trypanosoma brucei [7] = test: Inhibition of Trypanosoma brucei AdoMetDC at 50 uM pre-incubated for 30 mins before AdoMet substrate addition by RapidFire-mass spectrometry
How it was run: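 Purified T. brucei AdoMetDC/prozyme complex, 50 nM in the enzyme solution, pre-incubated 30 min with compound in DMSO before adding the substrate solution (80 µM AdoMet); Hepes pH 7.7, NaCl, 5 mM putrescine. Reaction 20 min, quenched with 1 M HCl; substrate and product quantified by RapidFire-MS.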

MDCK-MDR1 = test: Apparent permeability in MDCK2-MDR1 cells at 3 uM incubated for 1 hr in absence of P-glycoprotein inhibitor GF120918 by LC/MS/MS method; format: ADME, cell-based, Canis lupus familiaris; conditions: dog, mdck-mdr1, 1 h
Trypanosoma brucei [8] = test: Antitrypanosomal activity against Trypanosoma brucei Lister 427 bloodstream forms assessed as inhibition of parasite growth at 25 uM incubated for 48 hrs by ATP-bioluminescence cell viability assay; format: functional; conditions: Lister 427, 48 h, read-out: GI
How it was run: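 Bloodstream-form Lister 427 cells grown in HMI-19, seeded at 3000 cells/mL; compound added as 100-fold intermediate dilution, final DMSO 0.1%. After 48 h culture, viability read by CellTiter-Glo ATP-bioluminescence. Tested 0.0038–25 µM in 3-fold steps, triplicate; no-cell and DMSO-only controls (0% and 100% viability) per plate; value is percent inhibition at 25 µM.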

[9] = as §1; format: ADME, microsome; conditions: pooled liver microsomes
[10] = as §2; format: ADME, microsome; conditions: pooled liver microsomes
[11] = Inhibition of His-tagged Trypanosoma brucei AdoMetDC expressed in Escherichia coli pre-incubated for 30 mins before AdoMet substrate addition
[12] = test system: Trypanosoma brucei brucei; test: Antitrypanosomal activity against Trypanosoma brucei brucei; format: functional

t1/2 (Liver [1]) | t1/2 (Liver [3]) | inhibition (Trypanosoma brucei [4]) | EC50 (Trypanosoma brucei [5]) | inhibition (Trypanosoma brucei [7]) | Papp (MDCK-MDR1) | half-life at 1 µM [9] | half-life at 1 µM [10] | IC50 [11] | EC50 [12] | SMILES | IC50 [2] | IC50 [6] | inhibition of growth at 25 µM (Trypanosoma brucei [8])
> 1.5 h | > 1.5 h | 33% | 0.36 µM |  |  |  |  |  |  | CCOc1ncnc2c1ncn2[C@@H]1O[C@H](CN(C)C/C=C\CN)[C@@H](O)[C@H]1O | 0.6 µM |  | 
> 1.5 h | > 1.5 h |  | > 3 µM |  |  |  |  |  |  | Cc1nc2c(N)ncnc2n1[C@@H]1O[C@H](CN(C/C=C\CN)C2CC2)[C@H]2OC(C)(C)O[C@H]21 | > 50 µM | > 50 µM | 
> 1.5 h | > 1.5 h | 22% | 0.42 µM |  |  |  |  |  |  | CN(C/C=C\CN)C[C@H]1O[C@@H](n2cnc3c(N)ncnc32)[C@@H]2OC(C)(C)O[C@@H]21 | 3 µM |  | 
0.4 h | 0.217 h | 17% | 2.6 µM | 39% |  |  |  |  |  | Cc1nc2c(N)ncnc2n1[C@@H]1O[C@H](CN(C)C/C=C\CNC(=O)OCc2ccccc2)[C@@H](O)[C@H]1O |  |  | 
> 1.5 h | > 1.5 h |  | 0.37 µM |  |  |  |  |  |  | CNc1ncnc2c1ncn2[C@@H]1O[C@H](CN(C)C/C=C\CN)[C@@H](O)[C@H]1O | 0.17 µM | 14 µM | 
< 0.0417 h | < 0.0417 h |  | 3 µM |  | 31.2 ×10⁻⁶ cm/s |  |  |  |  | Cc1nc2c(N)ncnc2n1[C@@H]1O[C@H](CN(C/C=C\CNC(=O)OC(C)(C)C)C2CC2)[C@H]2OC(C)(C)O[C@H]21 | 42 µM | > 50 µM | 
> 1.5 h | > 1.5 h | 37% | 10 µM |  |  |  |  |  |  | CN(C/C=C\CN)C[C@H]1O[C@@H](n2cnc3c(N(C)C)ncnc32)[C@H](O)[C@@H]1O | 0.81 µM |  | 
> 1.5 h | 0.11 h |  | > 25 µM |  |  |  |  |  |  | CC(=O)NC/C=C\CN(C)C[C@H]1O[C@@H](n2cnc3c(N)ncnc32)[C@H](OC(C)=O)[C@@H]1OC(C)=O | > 50 µM | > 50 µM | 
< 0.0417 h | < 0.0417 h |  | > 25 µM |  | 5.1 ×10⁻⁶ cm/s |  |  |  |  | Cc1nc2c(N)ncnc2n1[C@@H]1O[C@H](CN(C)C/C=C\CNC(=O)OC(C)(C)C)[C@H]2OC(C)(C)O[C@H]21 | > 50 µM | > 50 µM | 
> 1.5 h | > 1.5 h |  | > 25 µM | 36% |  |  |  |  |  | NC/C=C\CN(CCF)C[C@H]1O[C@@H](n2cnc3c(N)ncnc32)[C@H](O)[C@@H]1O |  | > 50 µM | 
> 1.5 h | > 1.5 h |  | 2.5 µM |  |  |  |  |  |  | CC(C)Nc1ncnc2c1ncn2[C@@H]1O[C@H](CN(C)C/C=C\CN)[C@@H](O)[C@H]1O | 0.11 µM | 7.1 µM | 
0.162 h | 0.1 h |  | 0.16 µM |  | 1 ×10⁻⁶ cm/s |  |  |  |  | CCCCCCCCC(=O)Nc1ncnc2c1ncn2[C@@H]1O[C@H](CN(C)C/C=C\CN)[C@H]2OC(C)(C)O[C@H]21 | 0.85 µM | 48 µM | 
> 1.5 h | > 1.5 h |  | > 25 µM |  |  |  |  |  |  | Cc1nc2c(N)ncnc2n1[C@@H]1O[C@H](CN(C/C=C\CN)CCO)[C@H]2OC(C)(C)O[C@H]21 | > 50 µM | > 50 µM | 
> 1.5 h | > 1.5 h |  | > 25 µM |  |  |  |  |  |  | CCCC(=O)NC/C=C\CN(C)C[C@H]1O[C@@H](n2cnc3c(N)ncnc32)[C@H](O)[C@@H]1O | > 50 µM | > 50 µM | 
> 1.5 h | > 1.5 h |  |  |  |  |  |  |  |  | Cc1nc2c(N)ncnc2n1[C@@H]1O[C@H](CN(C)C/C=C\CNC(=O)OC(C)C)[C@@H](O)[C@H]1O | > 50 µM | > 50 µM | 35%
> 1.5 h | > 1.5 h |  | > 3 µM |  |  |  |  |  |  | Cc1nc2c(N)ncnc2n1[C@@H]1O[C@H](CN(C/C=C\CN)C2CC2)[C@@H](O)[C@H]1O | > 50 µM | > 50 µM | 
> 1.5 h | > 1.5 h | 40% |  | 40% |  |  |  |  |  | CCOC(=O)NC/C=C\CN(C)C[C@H]1O[C@@H](n2c(C)nc3c(N)ncnc32)[C@H](O)[C@@H]1O |  |  | 
> 1.5 h | > 1.5 h |  | > 25 µM |  |  |  |  |  |  | CC1(C)O[C@@H]2[C@H](O1)[C@@H](CN(C/C=C\CN)CCF)O[C@H]2n1cnc2c(N)ncnc21 | > 50 µM | > 50 µM | 
> 1.5 h | > 1.5 h |  |  |  |  |  |  |  |  | CNc1ncnc2c1ncn2[C@@H]1O[C@H](CN(C)C/C=C\CN)[C@H]2OC(C)(C)O[C@H]21 | 12 µM | > 50 µM | 37%
 |  |  |  |  |  | ≤ 2.5 min | ≤ 2.5 min |  |  | CC(=O)Oc1cc(C)cc(C)c1C(C)(C)CC(=O)NC/C=C\CN(C)C[C@H]1O[C@@H](n2cnc3c(N)ncnc32)[C@@H]2OC(C)(C)O[C@@H]21 | > 50 µM |  | 44%
> 1.5 h | 0.983 h |  | > 25 µM |  |  |  |  |  |  | CN(C/C=C\CN)C[C@H]1O[C@@H](n2cnc3cncnc32)[C@@H]2OC(C)(C)O[C@@H]21 | > 50 µM | > 50 µM | 
0.85 h | 0.05 h |  | > 25 µM |  |  |  |  |  |  | CCCC(=O)NC/C=C\CN(C)C[C@H]1O[C@@H](n2cnc3c(N)ncnc32)[C@H](OC(C)=O)[C@@H]1OC(C)=O | > 50 µM | > 50 µM | 
> 1.5 h | > 1.5 h |  | 0.01 µM |  |  |  |  | 0.041 µM | 0.01 µM | CN(C/C=C\CN)C[C@H]1O[C@@H](n2cnc3c(N)ncnc32)[C@H](O)[C@@H]1O | 0.041 µM | 2.4 µM | 
> 1.5 h | > 1.5 h |  | 0.0018 µM |  |  |  |  | 0.021 µM | 0.0018 µM | Cc1nc2c(N)ncnc2n1[C@@H]1O[C@H](CN(C)C/C=C\CN)[C@@H](O)[C@H]1O | 0.021 µM | 0.23 µM | 
> 1.5 h | > 1.5 h |  | > 25 µM |  |  |  |  |  |  | CC(=O)NC/C=C\CN(C)C[C@H]1O[C@@H](n2cnc3c(N)ncnc32)[C@H](O)[C@@H]1O | 18 µM | 13 µM | 
1.25 h | 0.0767 h |  | > 25 µM |  |  |  |  |  |  | CCC(=O)NC/C=C\CN(C)C[C@H]1O[C@@H](n2cnc3c(N)ncnc32)[C@H](OC(C)=O)[C@@H]1OC(C)=O | > 50 µM | > 50 µM | 
> 1.5 h | > 1.5 h |  | > 25 µM |  |  |  |  |  |  | CCC(=O)NC/C=C\CN(C)C[C@H]1O[C@@H](n2cnc3c(N)ncnc32)[C@H](O)[C@@H]1O | 25 µM | 19 µM | 
